According to ChEMBL document CHEMBL1153580, “Synthesis and pharmacological investigation of 3-(substituted 1-phenylethanone)-4-(substituted phenyl)-1, 2, 3, 4-tetrahydropyrimidine-5-carboxylates” (Eur J Med Chem, 2009):

These compounds were tested on Rattus norvegicus (assay: Antihypertensive activity in Norwegian albino rat assessed as inhibition of DOCA salt-induced systolic blood pressure at 10 mg/kg, po after 60 mins by non-invasive tail-cuff method). Details: Artery, 1 h.
Assay type: functional
In short: (§1)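 Male rats (200–250 g), uninephrectomized under pentobarbital (50 mg/kg i.p.); one week later DOCA s.c. 30–50 mg/kg/week, with 1% w/v NaCl in drinking water. Groups of six, trained in restrainer, tail warmed at 33–34 °C. Compound in 0.5% CMC, 10 mg/kg orally. Systolic pressure read by tail-cuff before dosing and from 1 h after; three readings averaged. ANOVA.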

Row | Structure (SMILES) | inhibition in vivo at 10 mg/kg
1 | CCOC(=O)C1=C(C)NC(OC)N(CC(=O)c2ccc(OC)cc2)C1c1ccc(O)cc1 (stereo not drawn) | 12.7%
2 | CCOC(=O)C1=C(C)NC(OC)N(CC(=O)c2ccccc2)C1c1ccc(Cl)cc1 (stereo not drawn) | 15.2%
3 | CCOC(=O)C1=C(C)NC(OC)N(CC(=O)c2ccccc2)C1c1ccccc1 (stereo not drawn) | 13%
4 | CCOC(=O)C1=C(C)NC(OC)N(CC(=O)c2ccccc2)C1c1ccc(O)cc1 (stereo not drawn) | 15.2%

The compounds below were run on Rattus norvegicus (assay: Antihypertensive activity in Norwegian albino rat assessed as inhibition of DOCA salt-induced systolic blood pressure at 10 mg/kg, po after 360 mins by non-invasive tail-cuff method). Details: Artery, 6 h.
Assay type: functional
In short: as §1

Row | Structure (SMILES) | inhibition in vivo at 10 mg/kg
5 | CCOC(=O)C1=C(C)NC(OC)N(CC(=O)c2ccc(OC)cc2)C1c1ccc(O)cc1 (stereo not drawn) | 28%
6 | CCOC(=O)C1=C(C)NC(OC)N(CC(=O)c2ccccc2)C1c1ccc(Cl)cc1 (stereo not drawn) | 29.7%
7 | CCOC(=O)C1=C(C)NC(OC)N(CC(=O)c2ccccc2)C1c1ccccc1 (stereo not drawn) | 28.7%
8 | CCOC(=O)C1=C(C)NC(OC)N(CC(=O)c2ccccc2)C1c1ccc(O)cc1 (stereo not drawn) | 31.4%

These compounds were tested on Rattus norvegicus (assay: Antiinflammatory activity in Norwegian albino rat assessed as inhibition of carrageenan-induced paw edema at 100 mg/kg, po after administered 60 mins prior to carrageenan-challenge measured after 3 hrs). Details: not given.
Assay type: functional
In short: (§2)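 Compound given orally as 100 mg/kg suspension in 0.5% CMC. 60 min later, carrageenan injected sub-plantar into the left hind paw. Paw volume measured within 30 s of injection, then at 1–5 h. % inhibition = [1−(Dt/Dc)]×100, where Dt and Dc are mean relative paw-volume changes in test and control. ANOVA.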

Row | Structure (SMILES) | inhibition in vivo at 100 mg/kg
9 | CCOC(=O)C1=C(C)NC(OC)N(CC(=O)c2ccc(OC)cc2)C1c1ccc(O)cc1 (stereo not drawn) | 38.2%
10 | CCOC(=O)C1=C(C)NC(OC)N(CC(=O)c2ccccc2)C1c1ccc(Cl)cc1 (stereo not drawn) | 41%
11 | CCOC(=O)C1=C(C)NC(OC)N(CC(=O)c2ccccc2)C1c1ccccc1 (stereo not drawn) | 41%
12 | CCOC(=O)C1=C(C)NC(OC)N(CC(=O)c2ccccc2)C1c1ccc(O)cc1 (stereo not drawn) | 40.9%
13 | COc1ccc2c(c1)c(CC(=O)O)c(C)n2C(=O)c1ccc(Cl)cc1 [INDOMETHACIN] | 51.8%

These compounds were tested on Rattus norvegicus (assay: Antihypertensive activity in Norwegian albino rat assessed as inhibition of DOCA salt-induced systolic blood pressure at 10 mg/kg, po after 480 mins by non-invasive tail-cuff method). Details: Artery, 8 h.
Assay type: functional
In short: as §1

Row | Structure (SMILES) | inhibition in vivo at 10 mg/kg
14 | CCOC(=O)C1=C(C)NC(OC)N(CC(=O)c2ccc(OC)cc2)C1c1ccc(O)cc1 (stereo not drawn) | 31%
15 | CCOC(=O)C1=C(C)NC(OC)N(CC(=O)c2ccccc2)C1c1ccc(Cl)cc1 (stereo not drawn) | 35.6%
16 | CCOC(=O)C1=C(C)NC(OC)N(CC(=O)c2ccccc2)C1c1ccccc1 (stereo not drawn) | 31%
17 | CCOC(=O)C1=C(C)NC(OC)N(CC(=O)c2ccccc2)C1c1ccc(O)cc1 (stereo not drawn) | 35.5%

These compounds were tested on Rattus norvegicus (assay: Gastrointestinal toxicity in albino rat assessed as ulcerogenic index at 50 mg/kg, po). Details: in vivo.
Assay type: organism-based
Set-up: dose 50 mg/kg, route oral
In short: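 Albino rats (150–200 g), six per group, food but not water withheld 24 h. Compound given p.o. at 50 mg/kg; controls received 1% methyl cellulose. Rats fed 17 h, then killed; stomach opened along greater curvature and examined under 4× magnifier. Lesions scored as large (>2 mm), small (1–2 mm) or punctiform (<1 mm). Severity index = treated mean score minus control mean score.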

Row | Structure (SMILES) | UI
18 | CCOC(=O)C1=C(C)NC(OC)N(CC(=O)c2ccccc2)C1c1ccc(Cl)cc1 (stereo not drawn) | 0.45
19 | CCOC(=O)C1=C(C)NC(OC)N(CC(=O)c2ccccc2)C1c1ccccc1 (stereo not drawn) | 0.16
20 | CCOC(=O)C1=C(C)NC(OC)N(CC(=O)c2ccccc2)C1c1ccc(O)cc1 (stereo not drawn) | 0.18
21 | CC(C)Cc1ccc(C(C)C(=O)O)cc1 (stereo not drawn) [IBUPROFEN] | 1.97

The compounds below were run on Rattus norvegicus (assay: Antihypertensive activity in Norwegian albino rat assessed as inhibition of DOCA salt-induced systolic blood pressure at 10 mg/kg, po after 15 mins by non-invasive tail-cuff method). Details: Artery, 0.25 h.
Assay type: functional

Row | Structure (SMILES) | inhibition in vivo at 10 mg/kg
22 | CCOC(=O)C1=C(C)NC(OC)N(CC(=O)c2ccc(OC)cc2)C1c1ccc(O)cc1 (stereo not drawn) | 0.27%
23 | CCOC(=O)C1=C(C)NC(OC)N(CC(=O)c2ccccc2)C1c1ccc(Cl)cc1 (stereo not drawn) | 0.91%
24 | CCOC(=O)C1=C(C)NC(OC)N(CC(=O)c2ccccc2)C1c1ccccc1 (stereo not drawn) | 0.59%
25 | CCOC(=O)C1=C(C)NC(OC)N(CC(=O)c2ccccc2)C1c1ccc(O)cc1 (stereo not drawn) | 0.59%

The compounds below were run on Rattus norvegicus (assay: Antihypertensive activity in Norwegian albino rat assessed as inhibition of DOCA salt-induced systolic blood pressure at 10 mg/kg, po after 180 mins by non-invasive tail-cuff method). Details: Artery, 3 h.
Assay type: functional
In short: as §1

Row | Structure (SMILES) | inhibition in vivo at 10 mg/kg
26 | CCOC(=O)C1=C(C)NC(OC)N(CC(=O)c2ccc(OC)cc2)C1c1ccc(O)cc1 (stereo not drawn) | 21.6%
27 | CCOC(=O)C1=C(C)NC(OC)N(CC(=O)c2ccccc2)C1c1ccc(Cl)cc1 (stereo not drawn) | 22.9%
28 | CCOC(=O)C1=C(C)NC(OC)N(CC(=O)c2ccccc2)C1c1ccccc1 (stereo not drawn) | 21.6%
29 | CCOC(=O)C1=C(C)NC(OC)N(CC(=O)c2ccccc2)C1c1ccc(O)cc1 (stereo not drawn) | 23%

What follows are compounds tested on Rattus norvegicus (assay: Antihypertensive activity in Norwegian albino rat assessed as inhibition of DOCA salt-induced systolic blood pressure at 10 mg/kg, po after 420 mins by non-invasive tail-cuff method). Details: Artery, 7 h.
Assay type: functional
In short: as §1

Row | Structure (SMILES) | inhibition in vivo at 10 mg/kg
30 | CCOC(=O)C1=C(C)NC(OC)N(CC(=O)c2ccc(OC)cc2)C1c1ccc(O)cc1 (stereo not drawn) | 29.4%
31 | CCOC(=O)C1=C(C)NC(OC)N(CC(=O)c2ccccc2)C1c1ccc(Cl)cc1 (stereo not drawn) | 32.1%
32 | CCOC(=O)C1=C(C)NC(OC)N(CC(=O)c2ccccc2)C1c1ccccc1 (stereo not drawn) | 29.4%
33 | CCOC(=O)C1=C(C)NC(OC)N(CC(=O)c2ccccc2)C1c1ccc(O)cc1 (stereo not drawn) | 33%

The compounds below were run on Rattus norvegicus (assay: Antiinflammatory activity in Norwegian albino rat assessed as inhibition of carrageenan-induced paw edema at 100 mg/kg, po after administered 60 mins prior to carrageenan-challenge measured after 5 hrs). Details: not given.
Assay type: functional
In short: as §2

Row | Structure (SMILES) | inhibition in vivo at 100 mg/kg
34 | CCOC(=O)C1=C(C)NC(OC)N(CC(=O)c2ccc(OC)cc2)C1c1ccc(O)cc1 (stereo not drawn) | 39.9%
35 | CCOC(=O)C1=C(C)NC(OC)N(CC(=O)c2ccccc2)C1c1ccc(Cl)cc1 (stereo not drawn) | 42%
36 | CCOC(=O)C1=C(C)NC(OC)N(CC(=O)c2ccccc2)C1c1ccccc1 (stereo not drawn) | 42%
37 | CCOC(=O)C1=C(C)NC(OC)N(CC(=O)c2ccccc2)C1c1ccc(O)cc1 (stereo not drawn) | 42%
38 | COc1ccc2c(c1)c(CC(=O)O)c(C)n2C(=O)c1ccc(Cl)cc1 [INDOMETHACIN] | 52.6%

These compounds were tested on Rattus norvegicus (assay: Antihypertensive activity in Norwegian albino rat assessed as inhibition of DOCA salt-induced systolic blood pressure at 10 mg/kg, po after 240 mins by non-invasive tail-cuff method). Details: Artery, 4 h.
Assay type: functional
In short: as §1

Row | Structure (SMILES) | inhibition in vivo at 10 mg/kg
39 | CCOC(=O)C1=C(C)NC(OC)N(CC(=O)c2ccc(OC)cc2)C1c1ccc(O)cc1 (stereo not drawn) | 23.3%
40 | CCOC(=O)C1=C(C)NC(OC)N(CC(=O)c2ccccc2)C1c1ccc(Cl)cc1 (stereo not drawn) | 25.6%
41 | CCOC(=O)C1=C(C)NC(OC)N(CC(=O)c2ccccc2)C1c1ccccc1 (stereo not drawn) | 23.3%
42 | CCOC(=O)C1=C(C)NC(OC)N(CC(=O)c2ccccc2)C1c1ccc(O)cc1 (stereo not drawn) | 27.8%

What follows are compounds tested on Rattus norvegicus (assay: Antihypertensive activity in Norwegian albino rat assessed as inhibition of DOCA salt-induced systolic blood pressure at 10 mg/kg, po after 120 mins by non-invasive tail-cuff method). Details: Artery, 2 h.
Assay type: functional
In short: as §1

Row | Structure (SMILES) | inhibition in vivo at 10 mg/kg
43 | CCOC(=O)C1=C(C)NC(OC)N(CC(=O)c2ccc(OC)cc2)C1c1ccc(O)cc1 (stereo not drawn) | 19.6%
44 | CCOC(=O)C1=C(C)NC(OC)N(CC(=O)c2ccccc2)C1c1ccc(Cl)cc1 (stereo not drawn) | 20.5%
45 | CCOC(=O)C1=C(C)NC(OC)N(CC(=O)c2ccccc2)C1c1ccccc1 (stereo not drawn) | 19.6%
46 | CCOC(=O)C1=C(C)NC(OC)N(CC(=O)c2ccccc2)C1c1ccc(O)cc1 (stereo not drawn) | 21.8%

What follows are compounds tested on Rattus norvegicus (assay: Antihypertensive activity in Norwegian albino rat assessed as inhibition of DOCA salt-induced systolic blood pressure at 10 mg/kg, po after 300 mins by non-invasive tail-cuff method). Details: Artery, 5 h.
Assay type: functional
In short: as §1

Row | Structure (SMILES) | inhibition in vivo at 10 mg/kg
47 | CCOC(=O)C1=C(C)NC(OC)N(CC(=O)c2ccc(OC)cc2)C1c1ccc(O)cc1 (stereo not drawn) | 26.3%
48 | CCOC(=O)C1=C(C)NC(OC)N(CC(=O)c2ccccc2)C1c1ccc(Cl)cc1 (stereo not drawn) | 28.4%
49 | CCOC(=O)C1=C(C)NC(OC)N(CC(=O)c2ccccc2)C1c1ccccc1 (stereo not drawn) | 26.3%
50 | CCOC(=O)C1=C(C)NC(OC)N(CC(=O)c2ccccc2)C1c1ccc(O)cc1 (stereo not drawn) | 28.5%

These compounds were tested on Rattus norvegicus (assay: Antihypertensive activity in Norwegian albino rat assessed as inhibition of DOCA salt-induced systolic blood pressure at 10 mg/kg, po after 30 mins by non-invasive tail-cuff method). Details: Artery, 0.5 h.
Assay type: functional

Row | Structure (SMILES) | inhibition in vivo at 10 mg/kg
51 | CCOC(=O)C1=C(C)NC(OC)N(CC(=O)c2ccc(OC)cc2)C1c1ccc(O)cc1 (stereo not drawn) | 1.43%
52 | CCOC(=O)C1=C(C)NC(OC)N(CC(=O)c2ccccc2)C1c1ccc(Cl)cc1 (stereo not drawn) | 1.87%
53 | CCOC(=O)C1=C(C)NC(OC)N(CC(=O)c2ccccc2)C1c1ccccc1 (stereo not drawn) | 1.43%
54 | CCOC(=O)C1=C(C)NC(OC)N(CC(=O)c2ccccc2)C1c1ccc(O)cc1 (stereo not drawn) | 1.87%

Each compound was assayed on Mus musculus (assay: Analgesic activity against acetic acid-induced writhing in Swiss albino mouse assessed as protection at 20 mg/kg, po). Details: not given.
Assay type: functional
In short: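 Swiss albino mice (25–30 g), six per group, habituated 30 min individually in the test cage. Compound in 1% CMC given p.o. at 20 mg/kg. 1 h later, acetic acid injected i.p.; writhes (arching of back, body elongation, hind-limb extension) counted 5–15 min after injection. % inhibition = (n−n′)/n×100, where n and n′ are mean writhes in control and test.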

Row | Structure (SMILES) | Activity
55 | CCOC(=O)C1=C(C)NC(OC)N(CC(=O)c2ccccc2)C1c1ccc(Cl)cc1 (stereo not drawn) | 37.87%
56 | CCOC(=O)C1=C(C)NC(OC)N(CC(=O)c2ccccc2)C1c1ccccc1 (stereo not drawn) | 40.14%
57 | CCOC(=O)C1=C(C)NC(OC)N(CC(=O)c2ccccc2)C1c1ccc(O)cc1 (stereo not drawn) | 40.33%
58 | CC(C)Cc1ccc(C(C)C(=O)O)cc1 (stereo not drawn) [IBUPROFEN] | 62.55%

These compounds were tested on Rattus norvegicus (assay: Antiinflammatory activity in Norwegian albino rat assessed as inhibition of carrageenan-induced paw edema at 100 mg/kg, po after administered 60 mins prior to carrageenan-challenge measured after 1 hr). Details: not given.
Assay type: functional
In short: as §2

Row | Structure (SMILES) | inhibition in vivo at 100 mg/kg
59 | CCOC(=O)C1=C(C)NC(OC)N(CC(=O)c2ccc(OC)cc2)C1c1ccc(O)cc1 (stereo not drawn) | 37.6%
60 | CCOC(=O)C1=C(C)NC(OC)N(CC(=O)c2ccccc2)C1c1ccc(Cl)cc1 (stereo not drawn) | 39.8%
61 | CCOC(=O)C1=C(C)NC(OC)N(CC(=O)c2ccccc2)C1c1ccccc1 (stereo not drawn) | 39.8%
62 | CCOC(=O)C1=C(C)NC(OC)N(CC(=O)c2ccccc2)C1c1ccc(O)cc1 (stereo not drawn) | 39.8%
63 | COc1ccc2c(c1)c(CC(=O)O)c(C)n2C(=O)c1ccc(Cl)cc1 [INDOMETHACIN] | 46.4%
